Screening data: PubChem, Johns Hopkins Ion Channel Center
The list is not random: actives were taken first. Their share in the collection is about 2.9%.
TRPC4 PAM – TRPC4 (mouse) allosteric potentiation. HEK293 TRPC4beta/mu-opioid, DAMGO EC20, Fluo-4 Ca2+ flux; hits give high values. B-score at 10 µM. actives 0.42% (n = 310,000). AID 2227;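 active = B-score of calcium response area above 5 SD of library B-scores, with initial fluorescence ratio within 5 SD of library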;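 also: B-score of integrated fluorescence ratio over time as area under calcium response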
TRPC6 activator – activators of mouse TRPC6 channel | Q61143 | HEK293-TRPC6 membrane potential dye fluorescence; hits give high values | B-score at 10 µM | actives 0.13% (n = 310,000);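 active = B-score of the integrated fluorescence ratio above library mean plus 3 SD, and starting fluorescence ratio within library mean plus 5 SD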;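 also: higher score means more depolarization so channel activation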
TRPC4 act – TRPC4 (mouse) channel activation; Q9QUQ5; B-score at 10 µM; AID 2237; actives 0.49% (n = 310,000); HEK293 TRPC4beta/mu-opioid, Fluo4 calcium fluorescence; hits give high values;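 active = B-score above 5 SD of library B-scores, and initial fluorescence ratio not above library mean plus 5 SD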;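 also: positive B-score marks a calcium rise read as TRPC4 activation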
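Technique: kinetic Fluo4 calcium fluorescence; Test system: TRPC4beta and mu-opioid receptor HEK293 stable cells; Measure: B-scored integrated calcium fluorescence ratio; Benchmarks: low control buffer alone, high control maximal DAMGO; Schedule: 45 min room-temperature Fluo4 loading, 110 s read.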
TRPC4 inh – inhibitors of mouse TRPC4 channel. Q9QUQ5. HEK293 TRPC4beta/mu-opioid, DAMGO-evoked Fluo4 calcium flux; hits give low values. B-score at 10 µM. actives 0.39% (n = 300,000). AID 2247;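 active = B-score over 3 SD under the library average, no early fluorescence shift, positive overall ratio signal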
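Assay system: TRPC4beta/mu-opioid receptor HEK293 cell line; compound dosing: single concentration per test compound; detection: Fluo4 Ca2+ flux fluorescence; evaluation: per-well B score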
Kir21 block – inhibitors of mouse Kir2.1 inward-rectifier potassium channel; actives 0.85% (n = 310,000); P35561; AID 1672; B-score at 10 µM; HEK293-Kir2.1, FluxOR thallium flux fluorescence; hits give low values;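 active = fluorescence ratio B-score at or below minus 3 SD of library scores, with starting-brightness B-score within 2 SD, cut at about -4.2 in these data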;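 also: channel flux triggered by added potassium and thallium sulfate stimulus; B-score of peak minus minimum fluorescence over baseline after thallium stimulus; more negative B-score means stronger Kir2.1 block with less thallium influx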
Target sequence (P35561 whole entry, looked up): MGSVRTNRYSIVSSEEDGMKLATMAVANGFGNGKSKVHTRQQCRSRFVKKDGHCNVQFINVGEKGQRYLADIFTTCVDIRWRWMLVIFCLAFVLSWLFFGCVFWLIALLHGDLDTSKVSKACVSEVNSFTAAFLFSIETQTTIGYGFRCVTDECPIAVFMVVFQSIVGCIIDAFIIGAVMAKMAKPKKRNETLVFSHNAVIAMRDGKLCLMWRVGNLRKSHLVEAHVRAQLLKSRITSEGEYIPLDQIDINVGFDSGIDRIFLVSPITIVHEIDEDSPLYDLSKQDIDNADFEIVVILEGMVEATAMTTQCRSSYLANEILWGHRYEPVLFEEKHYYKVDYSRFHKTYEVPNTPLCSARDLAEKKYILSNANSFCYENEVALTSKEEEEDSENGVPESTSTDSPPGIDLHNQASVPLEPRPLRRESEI
TRPC6 inh – blocks the mouse TRPC6 cation channel; Q61143; HEK293-TRPC6, membrane potential dye, ACh-evoked depolarization; hits give low values; B-score at 10 µM; actives 1.1% (n = 310,000);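 active = B-score under library mean minus 3 SD, initial fluorescence not abnormally high, positive integrated signal ratio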;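 also: B-score derived from integrated fluorescence ratio over the kinetic read; more negative B-score means stronger inhibition of depolarization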
TRPC4 spec 2 – second check of whether TRPC6 inhibitors also affect mouse TRPC4 | inhibition, % at 10 µM | AID 2776 | HEK293 TRPC4/MOR, membrane potential dye fluorescence; channel activated by saturating DAMGO dose | actives 42% (n = 920) | shares compounds with TRPC6 inh;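 active = compounds whose fluorescence signal differed from control wells by over 3 SD, either direction, in both duplicate plates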
TRPC4 spec – tests whether TRPC6 inhibitors also affect mouse TRPC4. shares compounds with TRPC6 inh. HEK293 TRPC4/mu-opioid, membrane potential fluorescence. activity change, negative = inhibition, % at 10 µM. actives 61% (n = 920). AID 2777;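 active = rise or fall in signal beyond 3 SD of buffer-only wells in both replicate plates, either sign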;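 also: integrated kinetic ratio of fluorescence range over baseline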
HEK293 MPD ctr 2-1 – second counter-screen for TRPC6 inhibitors: parental HEK293 cells; parental HEK293 membrane potential dye fluorescence; maximal acetylcholine challenge after compound addition; shares compounds with TRPC6 inh; signal change vs control, % at 10 µM; actives 31% (n = 920);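 active = membrane potential signal moving either way by over 3 SD of the maximum-effect control, in both duplicate plates, meaning non-specific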
HEK293 MPD ctr-1 – counter-screen for TRPC6 inhibitors: effect in parental HEK293 cells; shares compounds with TRPC6 inh; parental HEK293 membrane potential dye fluorescence; membrane potential signal change, % at 10 µM; actives 60% (n = 920);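 active = membrane potential signal shifting up or down by more than 3 SD of buffer-only wells, on both duplicate plates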
HEK293 MPD ctr-2 – counter-screen for TRPC6 modulators: effect in parental HEK293 cells. shares compounds with TRPC6 inh. AID 488924. membrane potential dye fluorescence. membrane potential signal change, % at 10 µM. actives 51% (n = 2,400);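 active = membrane potential signal moves up or down beyond 5 SD from buffer-only wells, on both duplicate plates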
HEK293 MPD ctr 2-2 – second counter-screen for TRPC6 modulators: effect in parental HEK293 cells | shares compounds with TRPC6 inh | membrane potential dye fluorescence; after compound, maximal acetylcholine stimulation | inhibition, % at 10 µM | actives 14% (n = 2,400) | AID 488926;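 active = membrane potential signal drops by more than 5 SD from the mean control signal, in both duplicate plates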;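 also: plate controls were acetylcholine ECmax control wells for no effect and buffer only wells for full effect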
TRPC4/MOR mod – tests whether TRPC6 modulators also affect mouse TRPC4 | shares compounds with TRPC6 inh | percent change from control (negative = decrease, positive = increase), % at 10 µM | actives 69% (n = 2,400) | HEK293 TRPC4/mu-opioid, membrane potential fluorescence;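 active = membrane potential signal moved up or down beyond 5 SD of buffer control wells, in both duplicate plates, actives on both sides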;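 also: plate controls were assay buffer wells for no effect and DAMGO maximal-effect wells for full effect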
TRPC4 ctr inh 2 – second check of whether TRPC6 modulators also affect mouse TRPC4. HEK293 TRPC4/mu-opioid, membrane potential dye fluorescence; stimulated with maximal-effect DAMGO. AID 488928. actives 55% (n = 2,400). inhibition, % at 10 µM. shares compounds with TRPC6 inh;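 active = drop in membrane potential signal beyond 5 SD of the control wells in both duplicate plates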;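 also: TRPC4 counter screen for TRPC6 hits run under conditions tuned for TRPC6 not TRPC4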
TRPC6 block conf – confirmation of mouse TRPC6 inhibitors; shares compounds with TRPC6 inh; HEK293-TRPC6, membrane potential dye, ACh-evoked depolarization; inhibition, % at 10 µM; actives 43% (n = 3,300); AID 488960;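 active = fluorescence ratio falls more than 5 SD below the full-stimulation control mean, in both duplicate runs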;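 also: integrated fluorescence ratio of peak minus minimum over baseline after agonist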
TRPC6 act conf – confirmation of mouse TRPC6 activators | shares compounds with TRPC6 inh | HEK293-TRPC6 membrane potential dye fluorescence, FDSS | activation, % at 10 µM | actives 11% (n = 2,800);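 active = ratio signal rise beyond 5 SD above unstimulated control wells' mean, seen in both duplicate runs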;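 also: plate controls were buffer EC0 wells for no effect and acetylcholine ECmax response for full effect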
* marks the source's active call; other numbers are inactive results; i = inactive; · = no result given.

SMILES	TRPC4 PAM	TRPC6 activator	TRPC4 act	TRPC4 inh	Kir21 block	TRPC6 inh	HEK293 MPD ctr-2	HEK293 MPD ctr 2-2	TRPC4/MOR mod	TRPC4 ctr inh 2	TRPC6 block conf	TRPC6 act conf	others
COc1ccc(CCn2c(SCCN3CCCCC3)nc3ccccc3c2=O)cc1OC	i	i	i	i	-2.6	-9.2*	·	·	·	·	59%*	i	TRPC4 spec 2=36%*;TRPC4 spec=-13%*;HEK293 MPD ctr 2-1=i;HEK293 MPD ctr-1=-153%*
COC(=O)Cn1nnc(N2CCOCC2)n1	i	i	i	i	-0.54	i	·	·	·	·	·	·
CCN(Cc1ccncc1)Cc1cn[nH]c1-c1cc(OC)c(OC)c(OC)c1	i	i	i	i	-0.36	i	·	·	·	·	·	·
COCCCNC(=O)CCCN1C(=O)c2cccnc2Sc2ccccc21	i	i	i	i	0.96	i	·	·	·	·	·	·
CCc1cc(C(=O)N2CCN(C(=O)c3ccco3)CC2)sc1C	i	i	i	i	0.95	i	·	·	·	·	·	·
O=C(CCC(=O)c1ccc(F)cc1)Nc1cccc(S(=O)(=O)Nc2cccc(Cl)c2)c1	i	i	i	i	-0.45	i	·	·	·	·	·	·
CC(C)C(C)NC(=O)COC(=O)C1CCN(S(=O)(=O)c2ccc3c(c2)OCCO3)CC1 (stereo unspecified)	i	i	i	i	-0.9	-6.4*	i	i	7.0%*	i	i	i
COc1ccc(CCn2c(=O)[nH]c3cc(C(=O)N4CCN(c5ccccc5)CC4)ccc3c2=O)cc1OC	i	i	i	i	0.11	i	·	·	·	·	·	·
COc1ccc(CN(CCC(c2ccccc2)c2ccc(OC(C)C)cc2)C(=O)CCl)cc1OC (stereo unspecified)	i	i	i	i	0.23	i	·	·	·	·	·	·
COc1cc(/C=C(\C#N)C(=O)NCCc2ccccc2)cc(OC)c1O	i	14*	i	·	-0.13	i	394%*	i	72%*	i	i	68%*
COc1ccccc1N(C(=O)c1csnn1)C(C(=O)NC1CCCC1)c1ccccc1 (stereo unspecified)	i	i	i	i	-0.41	i	·	·	·	·	·	·
COc1ccc(Sc2nc(-c3ccccn3)ncc2OC)cc1	i	i	i	i	0.63	-6.1*	-99%*	i	-15%*	i	i	i
CC(C)Cc1ccc([C@H](C)C(=O)O)cc1	i	i	i	i	0.29	i	·	·	·	·	·	·
CCOC(=O)c1c(CN2CCCCC2)n(C)c2cc(Br)c(O)c(CN(C)C)c12	i	i	i	i	-0.02	-7.1*	-252%*	i	-52%*	58%*	45%*	i
CC1=CC(C)(C)N(C(=O)CNC2CCCCC2)c2cc(C)ccc21	i	i	i	i	-6*	-5.6*	126%*	i	36%*	58%*	50%*	i
Cc1ccc(C(C)C)c(OCCN2CCc3ccccc3C2)c1	i	i	i	i	-3.1	i	·	·	·	·	·	·
COc1ccccc1-c1coc2c(CN3CCCC(C)C3)c(O)ccc2c1=O (stereo unspecified)	i	i	i	i	-0.43	-5.9*	i	i	i	i	i	i
CCN1C(=O)/C(=C\N2CCCCCC2)SC1=S	i	i	i	i	-0.92	-7.2*	·	·	·	·	i	i	TRPC4 spec 2=i;TRPC4 spec=i;HEK293 MPD ctr 2-1=i;HEK293 MPD ctr-1=i
CN(C)CCC(=O)N1c2ccccc2Sc2ccc(Cl)cc21	i	i	i	i	-0.62	-8.5*	·	·	·	·	59%*	·	TRPC4 spec 2=i;TRPC4 spec=4.2%*;HEK293 MPD ctr 2-1=i;HEK293 MPD ctr-1=7.7%*
CCNc1nc2nc3ccc(C)cn3c(=O)c2cc1C(=O)NCC1CCCO1 (stereo unspecified)	i	i	i	i	1.9	i	·	·	·	·	·	·
Cc1nnc2sc(-c3cccc(NC(=O)c4cccnc4)c3)nn12	i	i	i	i	0	-6.5*	-148%*	i	-28%*	i	i	i
Cc1onc(-c2c(F)cccc2Cl)c1C(=O)Nc1c(C)n(C)n(-c2ccccc2)c1=O	i	i	i	i	-0.2	i	·	·	·	·	·	·
CCOC(=O)c1ccc(NC(=O)CCc2ccc(CC)o2)cc1	i	i	i	i	2.7	-12*	·	·	·	·	i	·	TRPC4 spec 2=i;TRPC4 spec=i;HEK293 MPD ctr 2-1=i;HEK293 MPD ctr-1=i
O=C(Nc1ccccc1NC(=O)c1c(F)cccc1F)c1c(F)cccc1F	i	i	i	i	-0.01	-5.8*	i	i	i	i	i	i
O=C(Nc1ccc(F)cc1)c1ccccc1Oc1ccc(C(F)(F)F)cc1[N+](=O)[O-]	i	i	i	i	0.9	-5.3*	i	i	i	35%*	i	i
CN1CCC(OC(=O)c2ccccc2)CC1	i	i	i	i	0.23	i	·	·	·	·	·	·
